Consider 7 molecules from ChEMBL document CHEMBL1132971, “New azolidinediones as inhibitors of protein tyrosine phosphatase 1B with antihyperglycemic properties” (J Med Chem, 2000).

In assay [1] the test system is Mus musculus. Description: Evaluated in vivo for their ability to decrease plasma glucose levels in diabetic C57BL/KsJ db/db mouse at a dose 100 mg/kg/day. It is filed as functional. The procedure, abridged:
(§1)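 Diabetic db/db or ob/ob mice dosed orally once daily for 4 days. Plasma glucose and insulin reported as percent change from a vehicle-treated group. 4-6 mice per group. Significance set at p < 0.05 or p < 0.01 versus vehicle; NS means generally less than -15% change.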

Assay [2] deals with T1, Tyrosine-protein phosphatase non-receptor type 1 (Rattus norvegicus) (UniProt P20417).
T1 sequence (whole entry): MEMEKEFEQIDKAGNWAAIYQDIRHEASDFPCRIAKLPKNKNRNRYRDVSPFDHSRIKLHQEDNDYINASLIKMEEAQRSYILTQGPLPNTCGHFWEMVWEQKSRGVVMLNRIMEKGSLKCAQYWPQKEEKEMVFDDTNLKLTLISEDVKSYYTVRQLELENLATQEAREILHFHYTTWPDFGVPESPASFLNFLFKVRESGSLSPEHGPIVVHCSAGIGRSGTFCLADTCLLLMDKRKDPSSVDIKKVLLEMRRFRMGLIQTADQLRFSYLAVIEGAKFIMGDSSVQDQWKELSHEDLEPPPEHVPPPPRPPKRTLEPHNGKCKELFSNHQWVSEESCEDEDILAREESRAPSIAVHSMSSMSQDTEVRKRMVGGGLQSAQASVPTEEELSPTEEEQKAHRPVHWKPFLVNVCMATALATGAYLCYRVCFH
Description: Inhibition of PTPase (PTP1B) activity in rat hepatic membrane at 50 uM concentration, using pNPP as the substrate. Type of assay: cell membranes. To be noted: Liver. A digest of the protocol: (§2)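 Liver membranes from male Sprague-Dawley rats (100-150 g), about 30 µg protein per well. Preincubated 10 min at 37 °C with compound in 1.25% DMSO in 50 mM HEPES pH 7.4. Then 6.33 mM pNPP for 30 min at 37 °C, stopped with NaOH. p-Nitrophenol read at 410 nm. Run in triplicate. Reported as percent of untreated control.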

Assay [3] relates to Mus musculus. In words: Evaluated for their ability to decrease plasma insulin levels in mouse at a dose 100 mg/kg/day.([…]). It is filed as functional. A digest of the protocol: as §1
Assay [4] deals with Mus musculus. Description: Evaluated in vivo for their ability to decrease plasma glucose levels in diabetic C57BL/KsJ ob/ob mouse at a dose 100 mg/kg/day.([…]). It is filed as functional. The procedure, abridged:
as §1

Assay [5] concerns the target T1, Tyrosine-protein phosphatase non-receptor type 1 (Rattus norvegicus). Description: IC50 for PTPase activity, recombinant r-PTP1B as the enzyme .
Assay [6] deals with Mus musculus. In words: Evaluated for their ability to decrease plasma insulin levels in mouse at a dose 100 mg/kg/day; **p indicates <0.01. It is filed as functional. A digest of the protocol: (§3)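 Mice dosed orally once daily for 4 days; plasma glucose and insulin measured and expressed as percent change versus a vehicle-treated group (mean ± SE, 4-6 mice/group). NS is generally less than -15% change. Significance is versus vehicle-treated mice.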

For assay [7], the system named is Mus musculus. In words: Evaluated in vivo for their ability to decrease plasma glucose levels in diabetic C57BL/KsJ db/db mouse at a dose 100 mg/kg/day; *p indicates <0.05. It is filed as functional. The procedure, abridged: as §3
Assay [8] deals with Mus musculus. Description: (§4) Evaluated in vivo for their ability to decrease plasma glucose levels in diabetic C57BL/KsJ ob/ob mouse at a dose 100 mg/kg/day; **p indicates <0.01. Type of assay: functional. The procedure, abridged:
as §1

The target in assay [9] is T2, Tyrosine-protein phosphatase non-receptor type 1 (Homo sapiens, UniProt P18031).
T2 sequence (P18031 whole entry): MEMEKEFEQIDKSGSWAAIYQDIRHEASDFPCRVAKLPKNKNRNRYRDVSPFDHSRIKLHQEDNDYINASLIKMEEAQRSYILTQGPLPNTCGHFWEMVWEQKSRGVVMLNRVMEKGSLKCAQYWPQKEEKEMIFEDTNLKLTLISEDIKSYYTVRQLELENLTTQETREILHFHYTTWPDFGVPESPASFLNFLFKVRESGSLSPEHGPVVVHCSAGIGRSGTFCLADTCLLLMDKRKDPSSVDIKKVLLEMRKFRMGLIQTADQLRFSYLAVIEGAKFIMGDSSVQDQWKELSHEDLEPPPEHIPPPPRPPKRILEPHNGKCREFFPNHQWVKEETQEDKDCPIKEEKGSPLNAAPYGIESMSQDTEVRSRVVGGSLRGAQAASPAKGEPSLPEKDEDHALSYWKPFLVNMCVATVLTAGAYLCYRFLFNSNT
Description: Concentration required to inhibit PTPase activity, recombinant Protein Tyrosine Phosphatase 1b as the enzyme at a concentration 2.5 uM. A digest of the protocol:
(§5)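 Rat recombinant PTP1B in 33 mM TRIS-HCl, 2 mM EDTA, 50 mM β-mercaptoethanol, pH 7.4 (about 1000-2000 nmol/min/mg). Preincubated 10 min at 37 °C with or without compound in HEPES buffer pH 7.4. Released phosphate read by malachite green-ammonium molybdate at 650 nm against a phosphate standard. Quadruplicates. IC50 by four-parameter logistic fit.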

For assay [10], the system named is Mus musculus. Description: (§6) Evaluated in vivo for their ability to decrease plasma glucose levels in diabetic C57BL/KsJ db/db mouse at a dose 100 mg/kg/day, *p indicates <0.05. Type of assay: functional. A digest of the protocol:
as §3

Assay [11] concerns Mus musculus. In words: Evaluated for their ability to decrease plasma insulin levels in mouse at a dose 100 mg/kg/day, **p indicates <0.01. It is filed as functional. The procedure, abridged: as §1
Assay [12] concerns the target T3, Tyrosine-protein phosphatase non-receptor type 1 (Rattus norvegicus, UniProt P20417).
T3 sequence (P20417 whole entry): T1 sequence (whole entry)
Description: Inhibition of PTPase activity using recombinant r-PTP1B and IR-triphosphopeptide as substrate; ND is no data. The procedure, abridged:
as §5

For assay [13], the system named is Mus musculus. In words: Evaluated in vivo for their ability to decrease plasma glucose levels in diabetic C57BL/KsJ ob/ob mouse at a dose 100 mg/kg/day, **p indicates <0.01. It is filed as functional. The procedure, abridged:
as §1

Assay [14] concerns Mus musculus. Described as §6. It is filed as functional. A digest of the protocol:
as §1
The source holds these as a separate data set.

The target in assay [15] is T4, Tyrosine-protein phosphatase non-receptor type 1 (Mus musculus) (UniProt P35821).
T4 sequence (whole entry): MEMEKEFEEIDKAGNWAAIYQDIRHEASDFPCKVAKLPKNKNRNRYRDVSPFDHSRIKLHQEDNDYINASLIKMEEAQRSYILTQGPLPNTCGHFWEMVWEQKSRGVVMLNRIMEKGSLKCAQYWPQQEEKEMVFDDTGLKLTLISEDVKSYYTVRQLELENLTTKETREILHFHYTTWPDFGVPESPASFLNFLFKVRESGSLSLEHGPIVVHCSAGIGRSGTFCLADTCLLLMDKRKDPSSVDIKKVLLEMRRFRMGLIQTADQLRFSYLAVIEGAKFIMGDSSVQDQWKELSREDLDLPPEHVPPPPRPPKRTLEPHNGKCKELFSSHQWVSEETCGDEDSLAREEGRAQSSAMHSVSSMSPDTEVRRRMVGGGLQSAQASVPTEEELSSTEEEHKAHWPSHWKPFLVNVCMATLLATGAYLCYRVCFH
Description: In vivo ability to decrease plasma glucose levels in diabetic C57BL/KsJ ob/ob mouse at a dose 100 mg/kg/day. Type of assay: functional, organism-based. The procedure, abridged:
as §1

The target of assay [16] is T4, Tyrosine-protein phosphatase non-receptor type 1 (Mus musculus). In words: Ability to decrease plasma insulin levels in mouse at a dose 100 mg/kg/day. Type of assay: functional, organism-based. The procedure, abridged:
as §1

The subject of assay [17] is Mus musculus. In words: Evaluated for their ability to decrease plasma insulin levels in mouse at a dose 100 mg/kg/day. Type of assay: functional. A digest of the protocol: as §3
Assay [18] deals with Mus musculus. The description is as §4. Type of assay: functional. The procedure, abridged: as §3
The source holds these as a separate data set.

Assay [19] relates to Mus musculus. Description: Evaluated in vivo for their ability to decrease plasma glucose levels in diabetic C57BL/KsJ ob/ob mouse at a dose 20 mg/kg/day; **p indicates <0.01. Type of assay: functional. The procedure, abridged: as §3
Assay [20] has as its system Mus musculus. Description: Evaluated for their ability to decrease plasma insulin level at a dose of 20 mg/kg/day; **p indicates <0.01. It is filed as functional. The procedure, abridged: as §3
Assay [21] addresses T1, Tyrosine-protein phosphatase non-receptor type 1 (Rattus norvegicus). Description: Inhibition of PTPase activity using recombinant Protein-tyrosine phosphatase 1B as the enzyme and IR-triphosphopeptide as substrate at 50 uM. A digest of the protocol:
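Recombinant rat PTP1B (human 321-aa form assayed the same way), activity about 1000-2000 nmol/min/mg, preincubated with compound for 10 min at 37 °C in HEPES pH 7.4. The reaction is started with 50 µM triphosphorylated insulin receptor 1142-1153 dodecapeptide and run 30 min at 37 °C. Released phosphate read by malachite green-molybdate at 650 nm, in quadruplicate. Result is percent inhibition versus control.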

Assay [22] shares this target. Description: Inhibition of Protein-tyrosine phosphatase 1B activity in rat hepatic membrane at a concentration of 50 uM using pNPP as the substrate. Type of assay: cell membranes. To be noted: Liver. The procedure, abridged:
as §2

Assay [23] concerns the target T3, Tyrosine-protein phosphatase non-receptor type 1. In words: Inhibition of PTPase activity using recombinant Protein-tyrosine phosphatase 1B as the enzyme and IR-triphosphopeptide as substrate.
For assay [24] the target is unchanged. In words: Inhibition of PTPase activity using recombinant r-PTP1B as the enzyme and IR-triphosphopeptide as substrate. A digest of the protocol: as §5

Broadly, the inhibition is the percentage by which the read-out fell short of the control. By IC50 is commonly meant the concentration that inhibits the measured activity by half. On to `C/C(=C\CC1SC(=O)NC1=O)c1cccc(OCc2nc(-c3ccc(OC(F)(F)F)cc3)oc2C)c1` (stereo not given), for which the results for the Decrease with Mus musculus [1], with Mus musculus [3] and with Mus musculus [4] were 18%, 63% and 44%, respectively. Also, the inhibition in [2] worked out at 46%. In addition, the IC50 in assay [5] is 1.5 µM.
`C/C(=C\Cn1oc(=O)[nH]c1=O)c1cccc(OCc2nc(-c3ccccc3)oc2C)c1` (stereo in doubt; 49): the Decrease in the assay with Mus musculus [6] was found to be 76%; in the assay with Mus musculus [7] it was 28%; with Mus musculus [8], 39%.
`C/C(=C\Cn1oc(=O)[nH]c1=O)c1cccc(OCc2ccccn2)c1` showed an inhibition in assay [2] of 5%. Moreover, the IC50 in assay [9] turned out to be 9 µM.
With `C/C(=C\Cn1oc(=O)[nH]c1=O)c1cccc(OCc2nc(-c3ccc(OC(F)(F)F)cc3)oc2C)c1`, the Decrease in the assay on Mus musculus [10] was 41%; in the assay with Mus musculus [11] it was 82%; in the assay with Mus musculus [13] it was 39%. The same molecule came in with an inhibition in assay [2] of 57%. The half-inhibitory concentration (IC50) entry in [12] is on record as “Not significant”.
As to `C/C(=C\Cn1oc(=O)[nH]c1=O)c1ccc(OCc2nc(-c3ccc(C(F)(F)F)cc3)oc2C)cc1`, the Decrease in the assay with Mus musculus [14] is 16%; in assay [15], “Not significant”; in [16], “Not significant”. Moreover, in [2], the inhibition amounted to 4.3%.
In the case of `CC/C(=C\Cn1oc(=O)[nH]c1=O)c1cccc(OCc2nc(-c3ccc(C(F)(F)F)cc3)oc2C)c1`, the Decrease in the assay with Mus musculus [17] was found to be 80%; with Mus musculus [7], 63%; in the assay with Mus musculus [18], 71%; with Mus musculus [19], 32%; with Mus musculus [20] it was 32%. For the same molecule, the values for the inhibition in [21] and in assay [22] were 90% and 57%, respectively.
`CCCC/C(=C\Cn1oc(=O)[nH]c1=O)c1cccc(OCc2cc(Cl)cc(Cl)c2)c1`: the inhibition in assay [2] was determined as 57%; in assay [22], 61%. Further, the IC50 in [23] came out at 1.8 µM; in assay [24] it was 0.8 µM.
